Measured values pooled from the literature.
Protocols differ between the studies behind these lines.
MAP4K5: Mitogen-activated protein kinase kinase kinase kinase 5 (MAP4K5, Homo sapiens, UniProt Q9Y4K4)
NT5E: 5'-nucleotidase (NT5E, Homo sapiens, UniProt P21589)
PDGFRA: Platelet-derived growth factor receptor alpha (PDGFRA, Homo sapiens, UniProt P16234)
XDH: Xanthine dehydrogenase/oxidase (XDH, Bos taurus, UniProt P80457)

CC(=O)ON=C1C=CC(=C(C#N)c2ccccc2)C=C1  activity vs control (Dual specificity tyrosine-phosphorylation-regulated kinase 1A (Dyrk1a, Rattus norvegicus, UniProt Q63470); enzyme activity; inhibitor; ADP detection; 20 µM): 101%
COc1ccc2oc(-c3ccc4nc(N)oc4c3)c/c(=N\c3ccccc3NC(=O)CCN)c2c1  remaining activity (Platelet-derived growth factor receptor alpha (PDGFRA, Homo sapiens, UniProt P16234, D842V); enzyme activity; inhibitor; 1 µM): 91%
CCCCC(=O)Nc1ccc(-c2ccc3ncn(CCC)c(=O)c3c2)cn1  remaining binding (MAP4K5; binding; competition with immobilised ligand; 0.5 µM): 92%
C1=C/COCc2cc(ccc2OCCN2CCCC2)Nc2nccc(n2)-c2cccc(c2)COC/1  remaining binding (MAP4K5; binding; 0.1 µM): 90%
Cc1cc(C)c(C#N)c(SCC(=O)Nc2cccnc2)n1  inhibition (NT5E; enzyme activity; inhibitor; 10 µM): 5%
NC/C(=C\F)COc1cccc(Cn2c(=S)[nH]c(=O)c3[nH]cnc32)c1  remaining activity (Lactoperoxidase (LPO, Bos taurus, UniProt P80025); enzyme activity; inhibitor; 20 µM): 14.2%
N#Cc1ccc(NC(=O)Nc2ccccc2)cc1  remaining binding (PDGFRA; cell-free assay; competition with immobilised ligand; 25 µM): 92%
Cc1cc(C)c(C#N)c(SCC(=O)Nc2ccon2)n1  inhibition (NT5E; enzyme activity; inhibitor; 10 µM): 3%
CC(C)(O)c1coc(S(=O)(=O)NC(=O)c2cc3ccccc3n2Cc2ccc(Br)c3ccccc23)c1  inhibition (XDH; enzyme activity; inhibitor; absorbance; 10 µM): 1.21%
COC(=O)c1ccc(NC(=O)c2sc3nc(-c4ccccc4)cc(C(F)(F)F)c3c2N)cc1  inhibition (NT5E; enzyme activity; inhibitor; HPLC; 10 µM): 94%
Oc1ncnc2[nH]ncc12  inhibition (XDH; enzyme activity; inhibitor; 250 µg/mL): 99.3%
COCCOCCOCCNC(=O)CSc1nc(-c2ccccc2)cc(C(F)(F)F)c1C#N  inhibition (NT5E; enzyme activity; inhibitor; 10 µM): -20%
C#Cc1cnc(Nc2ccnc(CO)c2)nc1Nc1ccccc1S(C)(=O)=NC#N (stereo not drawn)  remaining signal (PDGFRA; cell-free assay; 1 µM): 58%
Cc1cc(C)c(C#N)c(SC=CC(=O)Nc2ccon2)n1  inhibition (NT5E; enzyme activity; inhibitor; 10 µM): 34%
O=C(NS(=O)(=O)c1ccccc1)c1cc2ccccc2n1Cc1ccc(Br)c2ccccc12  inhibition (XDH; enzyme activity; inhibitor; absorbance; 10 µM): 20.3%
